Measured values reported in ChEMBL document CHEMBL1143493, “Synthesis of 2-[3,5-substituted pyrazol-1-yl]-4,6-trisubstituted triazine derivatives as antimalarial agents” (2005).
In brackets after ≈: the same amount, converted by molar mass.

The molecules below were run on Plasmodium falciparum (assay: Minimum inhibitory concentration against Plasmodium falciparum NF-54 after 40 hrs).
Assay type: functional
In short: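 Rieckmann-type microassay. NF-54 is kept in RPMI-1640 with 25 mM Hepes, 1% D-glucose, 0.23% NaHCO3 and 10% heat-inactivated human serum, then synchronized to ring stage with 5% D-sorbitol. Ring-stage parasites at about 1% parasitemia and 3% hematocrit are exposed in duplicate to […] for 36–40 h at 37 °C in a candle jar. Maturation is read on Giemsa smears. MIC is the concentration that completely blocks schizont maturation.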

| MIC [µg/mL] | Structure (SMILES) |
| --- | --- |
| 2 (≈ 3.41 µM) | COc1ccc(-c2cc(SC)n(-c3nc(NCCN4CCOCC4)nc(NCCN4CCOCC4)n3)n2)cc1OC |
| 50 (≈ 65.1 µM) | COc1ccccc1CN1CCN(c2nc(N3CCN(Cc4ccccc4OC)CC3)nc(-n3nc(-c4cc(OC)c(OC)c(OC)c4)cc3SC)n2)CC1 |
| 2 (≈ 3.61 µM) | COc1cc(-c2cc(SC)n(-c3nc(NC4CCCCC4)nc(NC4CCCCC4)n3)n2)cc(OC)c1OC |
| > 50 | COc1cc(-c2cc(SC)n(-c3nc(N4CCOCC4)nc(N4CCOCC4)n3)n2)cc(OC)c1OC |
| > 50 | COc1cc(-c2cc(SC)n(-c3nc(N4CCCCC4)nc(N4CCCCC4)n3)n2)cc(OC)c1OC |
| 50 (≈ 95.5 µM) | COc1ccc(-c2cc(SC)n(-c3nc(NC4CCCCC4)nc(NC4CCCCC4)n3)n2)cc1OC |
| 1 (≈ 1.76 µM) | COc1cc(-c2cc(SC)n(-c3nc(Nc4ccccc4C)nc(Nc4ccccc4C)n3)n2)cc(OC)c1OC |
| 1 (≈ 1.62 µM) | COc1cc(-c2cc(SC)n(-c3nc(NCCN4CCOCC4)nc(NCCN4CCOCC4)n3)n2)cc(OC)c1OC |
| 10 (≈ 15.5 µM) | COc1cc(-c2cc(SC)n(-c3nc(NCCCN4CCOCC4)nc(NCCCN4CCOCC4)n3)n2)cc(OC)c1OC |
| 50 (≈ 67.8 µM) | COc1ccccc1CN1CCN(c2nc(N3CCN(Cc4ccccc4OC)CC3)nc(-n3nc(-c4ccc(OC)c(OC)c4)cc3SC)n2)CC1 |
| 10 (≈ 18.5 µM) | COc1ccc(-c2cc(SC)n(-c3nc(Nc4ccccc4C)nc(Nc4ccccc4C)n3)n2)cc1OC |
| > 50 | COc1ccc(-c2cc(SC)n(-c3nc(NCc4ccccc4)nc(NCc4ccccc4)n3)n2)cc1OC |
| 10 (≈ 15.4 µM) | COc1ccc(-c2cc(SC)n(-c3nc(N4CCN(c5ccccc5)CC4)nc(N4CCN(c5ccccc5)CC4)n3)n2)cc1OC |
| 10 (≈ 20 µM) | COc1ccc(-c2cc(SC)n(-c3nc(N4CCOCC4)nc(N4CCOCC4)n3)n2)cc1OC |
| 50 (≈ 73.5 µM) | COc1cc(-c2cc(SC)n(-c3nc(N4CCN(c5ccccc5)CC4)nc(N4CCN(c5ccccc5)CC4)n3)n2)cc(OC)c1OC |
| > 50 | COc1cc(-c2cc(SC)n(-c3nc(N4CCc5ccccc5C4)nc(N4CCc5ccccc5C4)n3)n2)cc(OC)c1OC |
| 50 (≈ 84.5 µM) | COc1ccc(-c2cc(SC)n(-c3nc(N4CCc5ccccc5C4)nc(N4CCc5ccccc5C4)n3)n2)cc1OC |
| 10 (≈ 20.2 µM) | COc1ccc(-c2cc(SC)n(-c3nc(N4CCCCC4)nc(N4CCCCC4)n3)n2)cc1OC |
| 50 (≈ 70.6 µM) | COc1cc(-c2cc(SC)n(-c3nc(N4CCN(Cc5ccccc5)CC4)nc(N4CCN(Cc5ccccc5)CC4)n3)n2)cc(OC)c1OC |
| 2 (≈ 3.51 µM) | COc1cc(-c2cc(SC)n(-c3nc(NCc4ccccc4)nc(NCc4ccccc4)n3)n2)cc(OC)c1OC |
| 2 (≈ 2.95 µM) | COc1ccc(-c2cc(SC)n(-c3nc(N4CCN(Cc5ccccc5)CC4)nc(N4CCN(Cc5ccccc5)CC4)n3)n2)cc1OC |
| 10 (≈ 16.3 µM) | COc1ccc(-c2cc(SC)n(-c3nc(NCCCN4CCOCC4)nc(NCCCN4CCOCC4)n3)n2)cc1OC |
| 64 (≈ 254 µM) | CC1(C)N=C(N)N=C(N)N1c1ccc(Cl)cc1 [CYCLOGUANIL] |
